Reference: ChEMBL document CHEMBL2375313, “Synthesis, in vitro antitumor evaluation and DNA-binding study of novel tetrahydroquinolines and some derived tricyclic and tetracyclic ring systems” (Eur J Med Chem, 2013)

Columns and labels:
Type in all cases: functional
HOP-92 = assay: Cytotoxicity against human HOP92 cells assessed as growth inhibition at 10 uM after 48 hrs by sulphorhodamine B assay; conditions: HOP-92, 48 h, read-out: GI
How it was run: (§1)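 NCI-60 one-dose screen per the NCI Drug Evaluation Branch protocol. Cells given a single 10 µM concentration with 48 h continuous exposure. Growth estimated by sulphorhodamine B protein assay. Result expressed as percentage growth inhibition relative to untreated growth.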

M14 = assay: Cytotoxicity against human M14 cells assessed as growth inhibition at 10 uM after 48 hrs by sulphorhodamine B assay; conditions: M14, 48 h, read-out: GI; how it was run: as §1
NCI-H522 = assay: Cytotoxicity against human NCI-H522 cells assessed as growth inhibition at 10 uM after 48 hrs by sulphorhodamine B assay; conditions: NCI-H522, 48 h, read-out: GI; how it was run: as §1
MDA-MB-468 = assay: Cytotoxicity against human MDA-MB-468 cells assessed as growth inhibition at 10 uM after 48 hrs by sulphorhodamine B assay; conditions: MDA-MB-468, 48 h, read-out: GI; how it was run: as §1
SK-MEL-2 = assay: Cytotoxicity against human SK-MEL-2 cells assessed as growth inhibition at 10 uM after 48 hrs by sulphorhodamine B assay; conditions: SK-MEL-2, 48 h, read-out: GI; how it was run: as §1
K562 = assay: Cytotoxicity against human K562 cells assessed as growth inhibition at 10 uM after 48 hrs by sulphorhodamine B assay; conditions: K562, 48 h, read-out: GI; how it was run: as §1
CAKI-1 = assay: Cytotoxicity against human Caki1 cells assessed as growth inhibition at 10 uM after 48 hrs by sulphorhodamine B assay; conditions: CAKI-1, 48 h, read-out: GI; how it was run: as §1
NCI-H23 = assay: Cytotoxicity against human NCI-H23 cells assessed as growth inhibition at 10 uM after 48 hrs by sulphorhodamine B assay; conditions: NCI-H23, 48 h, read-out: GI; how it was run: as §1
CCRF-CEM = assay: Cytotoxicity against human CCRF-CEM cells assessed as growth inhibition at 10 uM after 48 hrs by sulphorhodamine B assay; conditions: read-out: GI; how it was run: as §1
HCT-15 = assay: Cytotoxicity against human HCT15 cells assessed as growth inhibition at 10 uM after 48 hrs by sulphorhodamine B assay; conditions: HCT-15, 48 h, read-out: GI; how it was run: as §1
[1] = Cytotoxicity against human EKVX cells assessed as growth inhibition at 10 uM after 48 hrs by sulphorhodamine B assay; conditions: read-out: GI; how it was run: as §1
HL-60(TB) = assay: Cytotoxicity against human HL-60(TB) cells assessed as growth inhibition at 10 uM after 48 hrs by sulphorhodamine B assay; conditions: HL-60, 48 h, read-out: GI
How it was run: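 NCI-60 one-dose primary screen run to the Drug Evaluation Branch protocol. Cells are exposed to a single 10 µM concentration for 48 h continuously, and growth is read by SRB protein assay. Data are reported as percent growth of treated cells, expressed as % growth inhibition.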

A549 = assay: Cytotoxicity against human A549 cells assessed as growth inhibition at 10 uM after 48 hrs by sulphorhodamine B assay; conditions: A549, 48 h, read-out: GI; how it was run: as §1
NCI/ADR-RES = assay: Cytotoxicity against human NCI/ADR-RES cells assessed as growth inhibition at 10 uM after 48 hrs by sulphorhodamine B assay; conditions: read-out: GI; how it was run: as §1
MOLT-4 = assay: Cytotoxicity against human MOLT4 cells assessed as growth inhibition at 10 uM after 48 hrs by sulphorhodamine B assay; conditions: MOLT-4, 48 h, read-out: GI; how it was run: as §1
SNB-19 = assay: Cytotoxicity against human SNB19 cells assessed as growth inhibition at 10 uM after 48 hrs by sulphorhodamine B assay; conditions: SNB-19, 48 h, read-out: GI; how it was run: as §1
Hs-578T = assay: Cytotoxicity against human Hs578T cells assessed as growth inhibition at 10 uM after 48 hrs by sulphorhodamine B assay; conditions: read-out: GI; how it was run: as §1
SF-295 = assay: Cytotoxicity against human SF295 cells assessed as growth inhibition at 10 uM after 48 hrs by sulphorhodamine B assay; conditions: SF-295, 48 h, read-out: GI; how it was run: as §1
MCF7 = assay: Cytotoxicity against human MCF7 cells assessed as growth inhibition at 10 uM after 48 hrs by sulphorhodamine B assay; conditions: MCF7, 48 h, read-out: GI; how it was run: as §1
T47D = assay: Cytotoxicity against human T47D cells assessed as growth inhibition at 10 uM after 48 hrs by sulphorhodamine B assay; conditions: read-out: GI; how it was run: as §1
UACC-62 = assay: Cytotoxicity against human UACC62 cells assessed as growth inhibition at 10 uM after 48 hrs by sulphorhodamine B assay; conditions: UACC-62, 48 h, read-out: GI; how it was run: as §1
SF-268 = assay: Cytotoxicity against human SF268 cells assessed as growth inhibition at 10 uM after 48 hrs by sulphorhodamine B assay; conditions: SF-268, 48 h, read-out: GI; how it was run: as §1
SK-MEL-5 = assay: Cytotoxicity against human SK-MEL-5 cells assessed as growth inhibition at 10 uM after 48 hrs by sulphorhodamine B assay; conditions: SK-MEL-5, 48 h, read-out: GI; how it was run: as §1
SK-OV-3 = assay: Cytotoxicity against human SKOV3 cells assessed as growth inhibition at 10 uM after 48 hrs by sulphorhodamine B assay; conditions: SK-OV-3, 48 h, read-out: GI; how it was run: as §1
RXF 393 = assay: Cytotoxicity against human RXF393 cells assessed as growth inhibition at 10 uM after 48 hrs by sulphorhodamine B assay; conditions: RXF 393, 48 h, read-out: GI; how it was run: as §1
A498 = assay: Cytotoxicity against human A498 cells assessed as growth inhibition at 10 uM after 48 hrs by sulphorhodamine B assay; conditions: A498, 48 h, read-out: GI; how it was run: as §1
OVCAR-5 = assay: Cytotoxicity against human OVCAR5 cells assessed as growth inhibition at 10 uM after 48 hrs by sulphorhodamine B assay; conditions: OVCAR-5, 48 h, read-out: GI; how it was run: as §1
HT-29 = assay: Cytotoxicity against human HT-29 cells assessed as growth inhibition at 10 uM after 48 hrs by sulphorhodamine B assay; conditions: HT-29, 48 h, read-out: GI; how it was run: as §1
HCT-116 = assay: Cytotoxicity against human HCT116 cells assessed as growth inhibition at 10 uM after 48 hrs by sulphorhodamine B assay; conditions: HCT-116, 48 h, read-out: GI; how it was run: as §1
ACHN = assay: Cytotoxicity against human ACHN cells assessed as growth inhibition at 10 uM after 48 hrs by sulphorhodamine B assay; conditions: read-out: GI; how it was run: as §1
RPMI-8226 = assay: Cytotoxicity against human RPMI8226 cells assessed as growth inhibition at 10 uM after 48 hrs by sulphorhodamine B assay; conditions: RPMI-8226, 48 h, read-out: GI; how it was run: as §1
OVCAR-4 = assay: Cytotoxicity against human OVCAR4 cells assessed as growth inhibition at 10 uM after 48 hrs by sulphorhodamine B assay; conditions: OVCAR-4, 48 h, read-out: GI; how it was run: as §1
PC-3 = assay: Cytotoxicity against human PC3 cells assessed as growth inhibition at 10 uM after 48 hrs by sulphorhodamine B assay; conditions: PC-3, 48 h, read-out: GI; how it was run: as §1
IGROV-1 = assay: Cytotoxicity against human IGROV1 cells assessed as growth inhibition at 10 uM after 48 hrs by sulphorhodamine B assay; conditions: IGROV-1, 48 h, read-out: GI; how it was run: as §1
DU-145 = assay: Cytotoxicity against human DU145 cells assessed as growth inhibition at 10 uM after 48 hrs by sulphorhodamine B assay; conditions: DU-145, 48 h, read-out: GI; how it was run: as §1
LOX IMVI = assay: Cytotoxicity against human LOXIMVI cells assessed as growth inhibition at 10 uM after 48 hrs by sulphorhodamine B assay; conditions: read-out: GI; how it was run: as §1
SR = assay: Cytotoxicity against human SR cells assessed as growth inhibition at 10 uM after 48 hrs by sulphorhodamine B assay; conditions: read-out: GI; how it was run: as §1
SNB-75 = assay: Cytotoxicity against human SNB75 cells assessed as growth inhibition at 10 uM after 48 hrs by sulphorhodamine B assay; conditions: SNB-75, 48 h, read-out: GI; how it was run: as §1
UO-31 = assay: Cytotoxicity against human UO31 cells assessed as growth inhibition at 10 uM after 48 hrs by sulphorhodamine B assay; conditions: UO-31, 48 h, read-out: GI; how it was run: as §1
U-251 = assay: Cytotoxicity against human U251 cells assessed as growth inhibition at 10 uM after 48 hrs by sulphorhodamine B assay; conditions: U-251, 48 h, read-out: GI; how it was run: as §1
MDA-MB-435 = assay: Cytotoxicity against human MDA-MB-435 cells assessed as growth inhibition at 10 uM after 48 hrs by sulphorhodamine B assay; conditions: MDA-MB-435, 48 h, read-out: GI; how it was run: as §1

COc1ccc(-c2c3c(nc4ncnc(N)c24)C(C)CCC3)cc1 (configuration not stated)
inhibition of growth at 10 µM (HOP-92): 20.4%
inhibition of growth at 10 µM (M14): < 10%
inhibition of growth at 10 µM (NCI-H522): < 10%
inhibition of growth at 10 µM (MDA-MB-468): 11.3%
inhibition of growth at 10 µM (SK-MEL-2): < 10%
inhibition of growth at 10 µM (K562): 23.4%
inhibition of growth at 10 µM (CAKI-1): < 10%
inhibition of growth at 10 µM (NCI-H23): < 10%
inhibition of growth at 10 µM (CCRF-CEM): 23%
inhibition of growth at 10 µM (HCT-15): 20%
inhibition of growth at 10 µM [1]: 11.5%
inhibition of growth at 10 µM (HL-60(TB)): < 10%
inhibition of growth at 10 µM (A549): < 10%
inhibition of growth at 10 µM (NCI/ADR-RES): 16.3%
inhibition of growth at 10 µM (MOLT-4): 14.3%
inhibition of growth at 10 µM (SNB-19): 10%
inhibition of growth at 10 µM (Hs-578T): < 10%
inhibition of growth at 10 µM (SF-295): < 10%
inhibition of growth at 10 µM (MCF7): < 10%
inhibition of growth at 10 µM (T47D): 47.7%
inhibition of growth at 10 µM (UACC-62): 20.9%
inhibition of growth at 10 µM (SF-268): < 10%
inhibition of growth at 10 µM (SK-MEL-5): 10%
inhibition of growth at 10 µM (SK-OV-3): < 10%
inhibition of growth at 10 µM (RXF 393): 20.3%
inhibition of growth at 10 µM (A498): < 10%
inhibition of growth at 10 µM (OVCAR-5): < 10%
inhibition of growth at 10 µM (HT-29): < 10%
inhibition of growth at 10 µM (HCT-116): 14.2%
inhibition of growth at 10 µM (ACHN): 10%
inhibition of growth at 10 µM (RPMI-8226): 25%
inhibition of growth at 10 µM (OVCAR-4): 12.6%
inhibition of growth at 10 µM (PC-3): 15%
inhibition of growth at 10 µM (IGROV-1): < 10%
inhibition of growth at 10 µM (DU-145): < 10%
inhibition of growth at 10 µM (LOX IMVI): 13%
inhibition of growth at 10 µM (SR): 17.3%
inhibition of growth at 10 µM (SNB-75): 20.5%
inhibition of growth at 10 µM (UO-31): 10.4%
inhibition of growth at 10 µM (U-251): 18.5%
inhibition of growth at 10 µM (MDA-MB-435): < 10%

CC1CCCc2c1nc1ncnc(N)c1c2-c1ccc(Cl)cc1 (configuration not stated)
inhibition of growth at 10 µM (HOP-92): 25.3%
inhibition of growth at 10 µM (M14): < 10%
inhibition of growth at 10 µM (NCI-H522): 11%
inhibition of growth at 10 µM (MDA-MB-468): 20%
inhibition of growth at 10 µM (SK-MEL-2): < 10%
inhibition of growth at 10 µM (K562): 25%
inhibition of growth at 10 µM (CAKI-1): < 10%
inhibition of growth at 10 µM (NCI-H23): < 10%
inhibition of growth at 10 µM (CCRF-CEM): 22.2%
inhibition of growth at 10 µM (HCT-15): 10%
inhibition of growth at 10 µM [1]: < 10%
inhibition of growth at 10 µM (HL-60(TB)): 12.4%
inhibition of growth at 10 µM (A549): < 10%
inhibition of growth at 10 µM (NCI/ADR-RES): < 10%
inhibition of growth at 10 µM (MOLT-4): < 10%
inhibition of growth at 10 µM (SNB-19): 21.3%
inhibition of growth at 10 µM (Hs-578T): 14.7%
inhibition of growth at 10 µM (SF-295): < 10%
inhibition of growth at 10 µM (MCF7): < 10%
inhibition of growth at 10 µM (T47D): 40%
inhibition of growth at 10 µM (UACC-62): 13.8%
inhibition of growth at 10 µM (SF-268): 12.3%
inhibition of growth at 10 µM (SK-MEL-5): 10.2%
inhibition of growth at 10 µM (SK-OV-3): 12%
inhibition of growth at 10 µM (RXF 393): 11%
inhibition of growth at 10 µM (A498): 27.7%
inhibition of growth at 10 µM (OVCAR-5): < 10%
inhibition of growth at 10 µM (HT-29): 13.3%
inhibition of growth at 10 µM (HCT-116): 14%
inhibition of growth at 10 µM (ACHN): < 10%
inhibition of growth at 10 µM (RPMI-8226): 21.3%
inhibition of growth at 10 µM (OVCAR-4): 17.8%
inhibition of growth at 10 µM (PC-3): 24.2%
inhibition of growth at 10 µM (IGROV-1): < 10%
inhibition of growth at 10 µM (DU-145): < 10%
inhibition of growth at 10 µM (LOX IMVI): < 10%
inhibition of growth at 10 µM (SR): < 10%
inhibition of growth at 10 µM (SNB-75): 21.5%
inhibition of growth at 10 µM (UO-31): 10.1%
inhibition of growth at 10 µM (U-251): 14.5%
inhibition of growth at 10 µM (MDA-MB-435): < 10%
